Experimental findings from ChEMBL document CHEMBL1124070, “Potential anticancer agents: 5-(N-substituted-aminocarbonyl)- and 5-(N-substituted-aminothiocarbonyl)-5,6,7,8-tetrahydrofolic acids” (J Med Chem, 1988) are described below.

Test [1] relates to HEp-2. Kind of test: Effective dose required to inhibit colony formation of H.Ep-2 cells. Type of test: functional. Conditions: Homo sapiens, read-out: ED50 (the source's name). In a few lines:
(§1)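 Colony-forming viability assay in H.Ep.-2 cells. The ED50 is the concentration that inhibits colony formation by 50%.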

Test [2] in a line: Compound was tested for activity against 10 isolated folate-utilizing enzymes; IA=Inactive.
A further test has as its system L1210. The test is described as follows: Compound was tested for activity against L1210 cells in mice; IA=Inactive. It counts as functional, cell-based. The note with it: Mus musculus.
Test [3] deals with HEp-2. Kind of test: Dose of compound required to inhibit colony formation of H.Ep-2 cells. It counts as functional, cell-based. The note with it: Homo sapiens. The method, boiled down: as §1
Another test concerns P388. Kind of test: Compound was tested for cytotoxicity against P388 cells; IA=Inactive. Type of test: functional, cell-based. The note with it: Mus musculus.

The structures appear in SMILES notation. Calls of active or inactive are those of the source. The rule behind the calls is not given here. Some results are limits rather than exact numbers.

`CCOC(=O)CCCCCCCNC(=O)N1c2c(O)nc(N)nc2NCC1CNc1ccc(C(=O)NC(CCC(=O)O)C(=O)O)cc1` (stereo not given): the EC50 in the test on HEp-2 [1] turned out to be 24 µM. `NC(=O)N1c2c(O)nc(N)nc2NCC1CNc1ccc(C(=O)NC(CCC(=O)O)C(=O)O)cc1` (stereo not given): the outcome in test [2] was inactive. In the test with L1210, the Cytotoxicity entry is “inactive”. For `Nc1nc(O)c2c(n1)NCC(CNc1ccc(C(=O)NC(CCC(=O)O)C(=O)O)cc1)N2/C(S)=N/c1ccccc1` (stereo not given), in test [2], the result was inactive. For the same compound, in the test on L1210, the Cytotoxicity result is “inactive”.

A word on the IC50: it is the concentration needed to halve the response being measured. Regarding `CCOC(=O)CCCCCCC/N=C(\S)N1c2c(O)nc(N)nc2NCC1CNc1ccc(C(=O)NC(CCC(=O)O)C(=O)O)cc1` (stereo not given), in the test on HEp-2 [3], the IC50 is over 25 µM. Consider `CC/N=C(\S)N1c2c(O)nc(N)nc2NCC1CNc1ccc(C(=O)NC(CCC(=O)O)C(=O)O)cc1` (stereo not given), for which the outcome in test [2] was inactive. Besides, in the test on L1210, the Cytotoxicity result is “inactive”.

Consider `Nc1nc(O)c2c(n1)NCC(CNc1ccc(C(=O)NC(CCC(=O)O)C(=O)O)cc1)N2C(=O)NCCCl` (stereo not given), for which the outcome in test [2] was inactive. Moreover, in the test with L1210, the Cytotoxicity entry is “inactive”. For `CCOC(=O)CCCCCCCCNC(=O)N1c2c(O)nc(N)nc2NCC1CNc1ccc(C(=O)NC(CCC(=O)O)C(=O)O)cc1` (stereo not given), the EC50 in the test on HEp-2 [1] came out at 35 µM. The Cytotoxicity entry with P388 was “inactive”.

Regarding `CCOC(=O)CCCCCC/N=C(\S)N1c2c(O)nc(N)nc2NCC1CNc1ccc(C(=O)NC(CCC(=O)O)C(=O)O)cc1` (stereo not given), the IC50 in the test on HEp-2 [3] was over 25 µM. Consider `CCOC(=O)CCCCCCNC(=O)N1c2c(O)nc(N)nc2NCC1CNc1ccc(C(=O)NC(CCC(=O)O)C(=O)O)cc1` (stereo not given), for which the EC50 with HEp-2 [1] was 4 µM. Moreover, the Cytotoxicity entry with P388 is “inactive”.

`CCOC(=O)CCCCCCCC/N=C(\S)N1c2c(O)nc(N)nc2NCC1CNc1ccc(C(=O)NC(CCC(=O)O)C(=O)O)cc1` (stereo not given) displayed an IC50 in the test with HEp-2 [3] of over 25 µM. For the same compound, the Cytotoxicity result in the test on P388 was “inactive”. In the test on HEp-2 [3], `CCOC(=O)CCCCC/N=C(\S)N1c2c(O)nc(N)nc2NCC1CNc1ccc(C(=O)NC(CCC(=O)O)C(=O)O)cc1` (stereo not given) yielded an IC50 of over 25 µM.

As for `CCOC(=O)CCCCCNC(=O)N1c2c(O)nc(N)nc2NCC1CNc1ccc(C(=O)NC(CCC(=O)O)C(=O)O)cc1` (stereo not given), the EC50 in the test with HEp-2 [1] was 13 µM. Further, the Cytotoxicity entry with P388 is “inactive”.
